Measurements from different studies.
Each line is one published result; the experiments were not run side by side.
Observed: cell growth or viability

SMILES | cell line | method | time | IC50 [µM]
COc1cc(N(C)CCN(C)C)c(NC(=O)/C=C/C(C)C)cc1Nc1nc(N2CCc3sccc3C2)c2sccc2n1 | NCI-H460 | MTT | – | > 50
CC(C)C[C@H](NC(=O)[C@H](Cc1ccccc1)NC(=O)c1cnccn1)B(O)O | GISTT1 | resazurin | 72 h | < 0.07
COc1cc(Nc2nccc(-c3cnn4nc(OC)ccc34)n2)cc(C(F)(F)F)c1 | NCI-H1838 | ATP luminescence | – | > 3
COc1cccc(C(=O)c2cc3c(-c4ccccc4)c(OC)ccc3o2)c1 | L1210 | – | 48 h | 10
C#C[C@]1(CO)O[C@@H](n2cnc3c(N)nc(F)nc32)C[C@@H]1O | MDCK-II | MTT | 48 h | 377
O=c1[nH]cc(F)c(=O)[nH]1 | L1210 | – | 48 h | 0.49
O=C1Nc2ccccc2C(=O)CCc2cc(F)ccc21 | L6 | – | – | 96
COc1cc(NS(C)(=O)=O)ccc1Nc1c2ccccc2nc2ccccc12 | GISTT1 | resazurin | 72 h | 0.31
O=C1CCc2ncccc2C(=O)Nc2ccccc21 | L6 | – | – | 160
O=c1ncccn1[C@@H]1O[C@H](CO)[C@@H](O)[C@H]1O | MEC1 | – | 48 h | 195
COc1ccc(C(=O)c2cc3c(-c4ccccc4)c(OC)ccc3o2)cc1 | L1210 | – | 48 h | 2.8
CC(C)[C@H](N)C(=O)N1CCC[C@H]1B(O)O | RS4-11 | ATP luminescence | 24 h | 0.147
O=C1CCc2ccccc2CC(=O)c2ccccc2N1 | L6 | – | – | > 380
COc1cc(-c2oc3cc(O)cc(O)c3c(=O)c2O)ccc1O | SCaBER | ATP luminescence | 72 h | 43.2
O=C(O)c1ccc2c(c1)C(=O)CCc1ccccc1C(=O)N2 | L6 | – | – | 220
CCC(=O)Nc1cc(Nc2nc(N3CCc4sccc4C3)c3cccnc3n2)c(OC)cc1N1CCN(CCO)CC1 | NCI-H460 | MTT | – | > 50
COc1c2ccoc2c(OCC=C(C)C)c2oc(=O)ccc12 | COLO 205 | MTT | 72 h | > 100
O=C1C(=Cc2ccccc2)CN(C(=O)c2ccc(C(=O)N3CC(=Cc4ccccc4)C(=O)C(=Cc4ccccc4)C3)cc2)CC1=Cc1ccccc1 | L1210 | – | – | > 500
O=C1Nc2ccccc2C(=O)CCc2cc(O)ccc21 | L6 | – | – | 84
CC(=O)[C@]1(O)Cc2c(O)c3c(c(O)c2[C@@H](O[C@H]2C[C@H](N)[C@H](O)[C@H](C)O2)C1)C(=O)c1ccccc1C3=O | GISTT1 | resazurin | 72 h | 0.1

SMILES | cell line | method | time | IC50 [µM]
COc1ccccc1C(=O)c1cc2c(-c3ccccc3)c(O)ccc2o1 | L1210 | – | 48 h | > 50
COc1cccc2c1C(=O)c1c(O)c3c(c(O)c1C2=O)C[C@@](O)(C(=O)CO)C[C@@H]3O[C@H]1C[C@H](N)[C@H](O)[C@H](C)O1 | GISTT1 | resazurin | 72 h | 0.31
CCC(=O)Nc1cc(Nc2nc(Nc3cnn(C)c3)c3sccc3n2)c(OC)cc1N(C)CCN(C)C | NCI-H460 | MTT | – | > 50
CC[C@@H](C)[C@H](N)C(=O)N1Cc2ccccc2C1 | RS4-11 | ATP luminescence | 24 h | 71.1
O=C1Nc2ccccc2C(=NO)CCc2ccccc21 | L6 | – | – | > 380
CCC1=C[C@@H]2CN(C1)Cc1c([nH]c3ccccc13)[C@@](C(=O)OC)(c1cc3c(cc1OC)N(C)[C@H]1[C@@](O)(C(=O)OC)[C@H](OC(C)=O)[C@]4(CC)C=CCN5CC[C@]31[C@@H]54)C2 | GISTT1 | resazurin | 72 h | 0.23
O=C1Nc2ccc(F)cc2C(=O)CCc2ccccc21 | L6 | – | – | 110
COc1ccc(/C=C\c2cc(OC)c(OC)c(OC)c2)cc1O | L1210 | – | 48 h | 0.0032
COc1cc([C@@H]2c3cc4c(cc3[C@@H](O[C@@H]3O[C@@H]5CO[C@@H](c6cccs6)O[C@H]5[C@H](O)[C@H]3O)[C@H]3COC(=O)[C@H]23)OCO4)cc(OC)c1O | GISTT1 | resazurin | 72 h | > 1
CC(C)[C@H](N)c1nc2cc(N3CCNCC3)sc2c(=O)[nH]1 | COLO 205 | MTT | – | > 10
Nc1nc(F)nc2c1ncn2[C@@H]1O[C@H](COP(=O)(O)O)[C@@H](O)[C@@H]1O | GISTT1 | resazurin | 72 h | > 1
COc1ccc2c(c1)C(=O)CCc1ccccc1C(=O)N2 | L6 | – | – | 47
CCN1CCN(c2ccc(Nc3cc(N(C)C(=O)Nc4c(Cl)c(OC)cc(OC)c4Cl)ncn3)cc2)CC1 | MDA-MB-453 | ATP luminescence | 96 h | > 1
O=c1c(O)c(-c2cc(O)c(O)c(O)c2)oc2cc(O)cc(O)c12 | SCaBER | ATP luminescence | 72 h | 30.3
CC(C)=CCC/C(C)=C/COc1ccc2ccc(=O)oc2c1 | COLO 205 | MTT | 72 h | 63.1
COc1cc([C@@H]2c3cc4c(cc3[C@@H](O[C@@H]3O[C@@H]5CO[C@@H](C)O[C@H]5[C@H](O)[C@H]3O)[C@H]3COC(=O)[C@H]23)OCO4)cc(OC)c1O | GISTT1 | resazurin | 72 h | > 1
CC(C)[C@H](N)c1nc2cc(-c3ccnc(Cl)c3)sc2c(=O)[nH]1 | COLO 205 | MTT | – | 1.6
COc1cccc(C(=O)c2cc3c(-c4ccccc4)c(O)ccc3o2)c1 | L1210 | – | 48 h | 38
C=C(C)C(=O)Nc1ccc(-c2c(-c3ccc(Oc4nccc(C)n4)c(F)c3)c3c(N)ncnc3n2C)cc1 | MDA-MB-453 | ATP luminescence | 96 h | > 10
